Data from ChEMBL document CHEMBL1126893, “Synthesis and CLOGP correlation of imidooxy anticonvulsants” (J Med Chem, 1993).
The source made the active and inactive calls.

How the values were obtained:
Mus musculus [1] = assay: Time of peak effect of activity of compound was measured by both MES and sc Met test in mice; format: functional
Outline: (§1)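 Phase II quantification in mice after ip dosing. ED50 (scMet or MES) measured at the time of peak effect. TD50 (rotorod neurologic deficit) measured at the time of peak neurologic deficit. Medians and 95% confidence limits by the Litchfield-Wilcoxon method. Protective index = TD50/ED50. Time of peak effect determined in the MES or scMet test.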

Mus musculus [2] = assay: Time of peak effect of toxicity of compound was measured by both MES and sc Met test in mice; format: functional; outline: as §1
Rattus norvegicus = assay: Effective dose was measured in rat by subcutaneous pentylenetetrazole method by ip administration; NE= Not effective; format: functional, organism-based
Mus musculus [3] = assay: Elevation of threshold for electroshock induced seizures in mice was measured by ip administration after 0.5 hr at the dose of 60 mg /kg; format: functional
Outline: (§2)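 Elevation of maximal (tonic extension) electroshock seizure threshold in male CF1 mice (23-34 g). Compound given ip as a 0.5% methylcellulose suspension at 60, 80 and 90 mg/kg, with testing at 0.5 h. Read-out is % elevation of threshold. TID20 is the dose raising the threshold by 20%.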

Mus musculus [4] = species on record: Mus musculus; assay: TID20 was measured by MES test in mice; format: functional; outline: as §2
Mus musculus [5] = species on record: Mus musculus; assay: Protective index (TD50/ED50) value in MES test in mice; format: functional
Mus musculus [6] = assay: Elevation of threshold for electroshock induced seizures in mice was measured by ip administration after 0.5 hr at the dose of 90 mg/kg; format: functional; settings: route intraperitoneal; outline: as §2
Mus musculus [7] = assay: Elevation of threshold for electroshock induced seizures in mice was measured by po administration after 0.5 hr at the dose of 200 mg/kg; 1/8; format: functional
Outline: (§3)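 Maximal electroshock test in male CF1 mice (23-34 g). Compound given as a 0.5% methylcellulose suspension ip or po, with testing at 0.5 h after several doses. Endpoint is protection from tonic hind limb extension.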

Mus musculus [8] = species on record: Mus musculus; assay: Time of peak effect of activity of compound was measured by MES test in mice; format: functional; outline: as §1
Mus musculus [9] = assay: Effective dose was measured in mouse by maximal electroshock method by ip administration; 100-122; format: functional; outline: as §1
Mus musculus [10] = species on record: Mus musculus; assay: Time of peak effect of toxicity of compound was measured by MES test in mice; format: functional; outline: as §1
Mus musculus [11] = species on record: Mus musculus; assay: ED50 value of compound was expressed as dose protecting 50% of mice from tonic hind limb extension; format: functional; settings: Hindlimb; outline: as §3
Mus musculus [12] = assay: Elevation of threshold for electroshock induced seizures in mice was measured by po administration after 0.5 hr at the dose of 300 mg/kg; 2/8; format: functional; outline: as §3
Mus musculus [13] = assay: Elevation of threshold for electroshock induced seizures in mice was measured by ip administration after 0.5 hr at the dose of 80 mg /kg; format: functional; outline: as §2
Mus musculus [14] = assay: Elevation of threshold for electroshock induced seizures in mice was measured by po administration after 0.5 hr at the dose of 400 mg/kg; 2/5; format: functional; outline: as §3

| SMILES | TPE (Mus musculus [1]) [toxicity] | TPE (Mus musculus [2]) | ED50 (Rattus norvegicus) | Elevation of threshold (Mus musculus [3]) [%] | TID20 (Mus musculus [4]) [mg/kg] | PI (Mus musculus [5]) | Elevation of threshold (Mus musculus [6]) [%] | No. of mice protected/tested (Mus musculus [7]) | TPE (Mus musculus [8]) | ED50 (Mus musculus [9]) [mg/kg] | TPE (Mus musculus [10]) [toxicity] | ED50 (Mus musculus [11]) [mg/kg] | No. of mice protected/tested (Mus musculus [12]) | Elevation of threshold (Mus musculus [13]) [%] | No. of mice protected/tested (Mus musculus [14]) |
| --- | --- | --- | --- | --- | --- | --- | --- | --- | --- | --- | --- | --- | --- | --- | --- |
| O=C1NC(=O)C(c2ccccc2)(c2ccccc2)N1 [PHENYTOIN] | 2 | 2 | inactive |  |  |  |  |  |  |  |  |  |  |  |  |
| CCC1(c2ccccc2)C(=O)NC(=O)NC1=O [PHENOBARBITAL] | 1 | 0.5 |  |  |  |  |  |  |  |  |  |  |  |  |  |
| O=C1CC2(CCCC2)C(=O)N1OCc1ccccc1 |  |  |  | 14 | 71 | >4.5 | 28 | 1 | 0.25 | 111 | 4 | 494 | 2 | 26 | 2 |
